# Assay results from ChEMBL document CHEMBL5260797, “N-(1-Benzyl-3,5-dimethyl-1H-pyrazol-4-yl)benzamides: Antiproliferative Activity and Effects on mTORC1 and Autophagy” (ACS Med Chem Lett, 2017).
# The source made the active and inactive calls. The calls are words filed in the database; no cut-off is given here.
# Key:
# [1] = test system: MIA PaCa-2; test: Antiproliferative activity against human MIA PaCa-2 cells assessed as cell viability measured after 72 hrs by MTT assay; type: functional, cell-based; conditions: MIA PaCa-2, 72 h
# Method in brief: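 MIA PaCa-2 pancreatic cancer cells; EC50 values determined in triplicate.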
# [2] = target: T1, mTORC1 (Homo sapiens) (UniProt P42345+Q8N122+Q9BVC4); test: Inhibition of mTORC1 reactivation in human ARPE-19 cells assessed as reduction of P70 phosphorylation at 10 uM preincubated for 4 hrs under starvation/refeed condition measured after 1 hr in complete medium by Western blot analysis; type: cell-based; conditions: time 5.0 hrs
# T1 sequence (Q8N122 whole entry, looked up, other chains not shown): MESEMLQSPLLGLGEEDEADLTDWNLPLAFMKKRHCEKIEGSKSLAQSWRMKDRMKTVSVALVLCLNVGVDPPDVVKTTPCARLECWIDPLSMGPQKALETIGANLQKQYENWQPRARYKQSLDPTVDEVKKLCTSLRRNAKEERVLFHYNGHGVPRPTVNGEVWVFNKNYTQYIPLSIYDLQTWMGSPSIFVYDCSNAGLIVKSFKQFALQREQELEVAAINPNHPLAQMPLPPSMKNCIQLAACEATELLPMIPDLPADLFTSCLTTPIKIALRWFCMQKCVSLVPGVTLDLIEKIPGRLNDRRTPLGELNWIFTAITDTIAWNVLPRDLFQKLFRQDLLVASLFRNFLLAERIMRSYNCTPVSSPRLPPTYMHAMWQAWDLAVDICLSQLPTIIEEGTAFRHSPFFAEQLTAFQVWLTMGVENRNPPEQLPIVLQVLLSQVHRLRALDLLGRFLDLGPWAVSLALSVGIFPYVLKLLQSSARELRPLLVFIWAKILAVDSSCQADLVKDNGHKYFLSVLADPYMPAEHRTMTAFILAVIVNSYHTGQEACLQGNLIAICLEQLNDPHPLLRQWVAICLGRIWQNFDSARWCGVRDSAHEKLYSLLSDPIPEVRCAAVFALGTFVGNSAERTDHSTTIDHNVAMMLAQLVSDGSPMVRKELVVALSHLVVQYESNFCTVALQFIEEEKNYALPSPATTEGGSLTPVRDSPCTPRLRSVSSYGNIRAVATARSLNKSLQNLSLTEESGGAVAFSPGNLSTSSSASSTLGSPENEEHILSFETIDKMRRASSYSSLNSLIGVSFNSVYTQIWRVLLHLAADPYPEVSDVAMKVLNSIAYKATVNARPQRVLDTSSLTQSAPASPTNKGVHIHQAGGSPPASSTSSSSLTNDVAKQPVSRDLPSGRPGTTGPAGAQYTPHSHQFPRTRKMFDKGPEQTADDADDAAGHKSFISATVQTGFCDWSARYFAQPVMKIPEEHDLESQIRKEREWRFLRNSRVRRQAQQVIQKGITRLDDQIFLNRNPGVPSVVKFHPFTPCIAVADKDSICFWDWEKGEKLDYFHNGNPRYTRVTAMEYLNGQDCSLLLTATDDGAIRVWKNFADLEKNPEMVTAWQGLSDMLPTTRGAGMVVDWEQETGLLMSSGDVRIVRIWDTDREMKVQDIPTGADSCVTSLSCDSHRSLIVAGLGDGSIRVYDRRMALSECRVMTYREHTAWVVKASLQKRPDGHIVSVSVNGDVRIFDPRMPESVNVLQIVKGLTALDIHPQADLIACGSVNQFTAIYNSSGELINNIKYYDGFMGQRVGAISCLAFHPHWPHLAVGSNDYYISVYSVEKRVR
# T1 sequence (Q9BVC4 whole entry, looked up, other chains not shown): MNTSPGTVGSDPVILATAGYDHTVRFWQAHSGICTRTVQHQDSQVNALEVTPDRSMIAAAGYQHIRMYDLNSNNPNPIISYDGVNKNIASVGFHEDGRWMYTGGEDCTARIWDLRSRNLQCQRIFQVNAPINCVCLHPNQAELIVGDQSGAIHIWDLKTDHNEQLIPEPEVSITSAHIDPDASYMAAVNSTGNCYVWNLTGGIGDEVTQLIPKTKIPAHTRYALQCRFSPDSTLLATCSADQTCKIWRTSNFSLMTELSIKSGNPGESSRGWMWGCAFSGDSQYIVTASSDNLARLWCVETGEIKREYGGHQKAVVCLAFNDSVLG
# Method in brief: (§1)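 ARPE-19 cells starved 4 h in EBSS, then refed 1 h in complete medium with 10 μM compound or DMSO. mTORC1 reactivation read by Western blot as phosphorylation of P70 and 4EBP1.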
# [3] = Thermodynamic aqueous solubility of the compound at pH 7.4 measured after 48 hrs by UV-spectrometry method; type: physicochemical; conditions: read-out: Therm_solubility
# [4] = test system: ARPE-19; test: Inhibition of autophagy in human ARPE-19 cells assessed as fold decrease in LC3 turnover at 10 uM pretreated for 30 mins with cells followed by incubation for 4 hrs under starvation condition by Western blot analysis; conditions: time 4.5 hrs
# [5] = test system: ARPE-19; test: Induction of autophagy in human ARPE-19 cells assessed as decrease in LC3-2/actin ratio at 10 uM pretreated for 30 mins with cells followed by incubation for 4 hrs under starvation condition by Western blot analysis; type: functional, cell-based; conditions: time 4.5 hrs
# Method in brief: (§2)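 ARPE-19 cells pretreated 30 min at 10 μM (or DMSO). Then 4 h with compound in EBSS starvation medium, or in EBSS with 100 nM bafilomycin. LC3-II/actin quantified by Western blot as fold of DMSO control, n = 3.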
# [6] = Metabolic stability in mouse plasma assessed as parent compound remaining measured after 24 hrs by LC-MS/MS analysis; type: ADME, cell-free; conditions: read-out: Stability
# [7] = target: T1, mTORC1 (Homo sapiens); test: Inhibition of mTORC1 reactivation in human ARPE-19 cells at 25 to 50 uM preincubated for 4 hrs under starvation/refeed condition measured after 1 hr in complete medium by Western blot analysis; type: cell-based; conditions: dose 25-50 µM, time 5.0 hrs
# [8] = target: T1, mTORC1 (Homo sapiens); test: Inhibition of mTORC1 in human ARPE19 cells at 10 to 50 uM measured after 4 hrs by Western blot analysis related to control; type: cell-based; conditions: ARPE-19, dose 10-50 µM
# Method in brief: (§3)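 ARPE-19 cells treated 4 h without starvation with increasing concentrations or DMSO. Basal mTORC1 activity measured by Western blot as phosphorylated P70/total P70, with DMSO set to 100%.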
# [9] = test system: ARPE-19; test: Induction of autophagy in human ARPE-19 cells assessed as LC3 level at 25 uM measured after 4 hrs under starvation/refeed condition by immunofluorescence analysis; type: functional, cell-based
# Method in brief: (§4)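 ARPE-19 cells starved 4 h in EBSS, then refed 1 h in complete medium containing 25 μM compound or DMSO. LC3 punctae imaged by immunofluorescence, with CD63 co-stain.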
# [10] = test system: ARPE-19; test: Induction of autophagy in human ARPE-19 cells assessed as appearance of abnormal punctae at 25 uM measured after 1 hr under starvation/refeed condition by immunofluorescence analysis; type: functional, cell-based; method in brief: as §4
# [11] = target: T1, mTORC1 (Homo sapiens); test: Inhibition of mTORC1 reactivation in human ARPE-19 cells assessed as reduction of 4E-BP1 phosphorylation at 10 uM preincubated for 4 hrs under starvation/refeed condition measured after 1 hr in complete medium by Western blot analysis; type: cell-based; conditions: time 5.0 hrs; method in brief: as §1
# [12] = test system: ARPE-19; test: Induction of autophagy in human ARPE-19 cells assessed as increase in LC3-labeled punctae at 25 uM measured after 4 hrs by immunofluorescence analysis relative to control; type: functional, cell-based
# Method in brief: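 ARPE-19 cells treated 4 h at 25 μM in complete medium without starvation, or with DMSO. LC3 punctae detected by immunofluorescence, with CD63 as late endosomal/lysosomal marker.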
# [13] = test system: ARPE-19; test: Induction of autophagy in human ARPE-19 cells assessed as LC3 accumulation at 25 to 50 uM measured after 4 hrs under refeed condition by immunofluorescence analysis; type: functional, cell-based; conditions: dose 25-50 µM
# [14] = Cytotoxicity against human ARPE-19 cells assessed as cell viability measured after 72 hrs by MTT assay; type: toxicity, cell-based
# [15] = Metabolic stability in mouse liver microsomes assessed as half life at 1 uM by LC-MS/MS analysis; type: ADME, Microsome
# [16] = test system: ARPE-19; test: Induction of autophagy in human ARPE-19 cells assessed as LC3 enlarged structures at 25 uM pretreated for 30 mins with cells followed by incubation for 4 hrs under starvation condition by immunofluorescence analysis; type: functional, cell-based; conditions: time 4.5 hrs
# Method in brief: (§5)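 ARPE-19 cells starved 4 h in EBSS with 25 μM compound or DMSO. LC3-labeled structures imaged by immunofluorescence, with CD63 as late endosomal/lysosomal marker.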
# [17] = Metabolic stability in human plasma assessed as parent compound remaining measured after 6 hrs by LC-MS/MS analysis; type: ADME, cell-free; conditions: read-out: Stability
# [18] = target: T1, mTORC1 (Homo sapiens); test: Inhibition of mTORC1 in human ARPE19 cells assessed as decrease in P70/total P70 phosphorylation level at 10 uM measured after 4 hrs by Western blot analysis; type: cell-based; conditions: ARPE-19; method in brief: as §3
# [19] = Metabolic stability in mouse plasma assessed as parent compound remaining measured after 6 hrs by LC-MS/MS analysis; type: ADME, cell-free; conditions: read-out: Stability
# [20] = target: T1, mTORC1 (Homo sapiens); test: Inhibition of mTORC1 in human ARPE19 cells measured after 4 hrs by Western blot analysis; type: cell-based; conditions: ARPE-19, dose 10-50 µM; method in brief: as §3
# [21] = Metabolic stability in human plasma assessed as parent compound remaining measured after 24 hrs by LC-MS/MS analysis; type: ADME, cell-free; conditions: read-out: Stability
# [22] = test system: ARPE-19; test: Induction of autophagy in human ARPE-19 cells assessed as decrease in LC3-2/actin ratio at 10 uM pretreated for 30 mins with cells followed by incubation for 4 hrs under starvation condition in presence of bafilomycin by Western blot analysis; type: functional, cell-based; conditions: time 4.5 hrs; method in brief: as §2
# [23] = test system: ARPE-19; test: Reduction in autophagic flux in human ARPE-19 cells at 25 uM incubated for 4 hrs in complete medium in presence of bafilomycin; type: functional, cell-based
# Method in brief: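 ARPE-19 cells in full medium with 100 nM bafilomycin plus compound or DMSO. Autophagic flux read as LC3-II by Western blot.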
# [24] = test system: ARPE-19; test: Induction of autophagy in human ARPE-19 cells assessed as increase in LC3-2 conversion at 10 uM measured after 4 hrs by Western blot analysis; type: functional, cell-based
# Method in brief: (§6)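 ARPE-19 cells treated 4 h in complete medium without starvation with increasing concentrations (10, 25, 50 μM) or DMSO. LC3 detected by Western blot; LC3-II/actin ratio expressed as fold increase over DMSO control, n = 3.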
# [25] = test system: ARPE-19; test: Induction of autophagy in human ARPE-19 cells assessed as fold increase in LC3 turnover at 25 uM measured after 4 hrs by Western blot analysis; type: functional
# Method in brief: (§7)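 ARPE-19 human retinal pigment epithelial cells exposed 4 h to compound or DMSO in complete medium without starvation. LC3 conversion read by Western blot as LC3-II/actin ratio and expressed as fold increase over DMSO control, n = 3.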
# [26] = test system: ARPE-19; test: Induction of autophagy in human ARPE-19 cells assessed as appearance of LC3 non-uniformed shapes at 25 uM pretreated for 30 mins with cells followed by incubation for 4 hrs under starvation condition by immunofluorescence analysis; type: functional, cell-based; conditions: time 4.5 hrs; method in brief: as §5
# [27] = test system: ARPE-19; test: Induction of autophagy in human ARPE-19 cells assessed fold increase in LC3 turnover at 10 uM pretreated measured after 1 hr under refeed condition by Westernblot analysis; type: functional
# Method in brief: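 ARPE-19 cells pretreated 30 min with 10 μM compound or DMSO, starved 4 h in EBSS, then refed 1 h in complete medium with compound or DMSO. LC3-II/actin quantified by Western blot and expressed as fold increase over DMSO control, n = 3.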
# [28] = test system: ARPE-19; test: Induction of autophagy in human ARPE-19 cells assessed as fold increase in LC3 turnover at 50 uM measured after 4 hrs by Western blot analysis; type: functional; method in brief: as §7
# [29] = test system: ARPE-19; test: Induction of autophagy in human ARPE-19 cells assessed as increase in LC3-2 conversion measured after 4 hrs by Western blot analysis; type: functional, cell-based; conditions: dose 25-50 µM; method in brief: as §6
# [30] = test system: ARPE-19; test: Induction of autophagy in human ARPE-19 cells assessed as increase in LC3-2 conversion at 25 to 50 uM measured after 4 hrs by Western blot analysis; type: functional, cell-based; conditions: dose 25-50 µM; method in brief: as §6
structure (smiles),measurement,setting,value
Cc1nn(Cc2cccc(C(N)=O)c2)c(C)c1NC(=O)c1ccc(COc2ccccc2)cc1,EC50,[1],9.2 µM
CNC(=O)c1cccc(Cn2nc(C)c(NC(=O)c3ccc(COc4ccc(C(F)(F)F)cc4)cc3)c2C)c1,Activity,[2],inactive
same,solubility thermodynamic at 48 h,[3],67.3 µM
same,EC50,[1],0.8 µM
same,fold change (FC),[4],1.2
same,Activity,[5],Active
same,remaining at 24 h,[6],77%
same,inhibition,[7],Active
same,inhibition,[8],46%
same,Activity,[9],Active
same,Activity,[10],Active
same,Activity,[11],inactive
same,Activity,[12],Active
same,Activity,[13],Active
same,EC50 at 72 h,[14],47.9 µM
same,half-life at 1 µM,[15],1 h
same,Activity,[16],Active
same,remaining at 6 h,[17],99%
same,inhibition,[18],Active
same,remaining at 6 h,[19],91%
same,inhibition,[20],Dose-Dependent Effect
same,remaining at 24 h,[21],100%
same,Activity,[22],inactive
same,Activity,[23],inactive
same,Activity,[24],Active
same,fold change (FC),[25],2.7
same,Activity,[26],Active
Cc1nn(Cc2ccccc2C(N)=O)c(C)c1NC(=O)c1ccc(COc2ccccc2)cc1,EC50,[1],42 µM
CNC(=O)c1cccc(Cn2nc(C)c(NC(=O)c3ccc(COc4ccc(OC)cc4)cc3)c2C)c1,EC50,[1],8 µM
CCNC(=O)c1cccc(Cn2nc(C)c(NC(=O)c3ccc(COc4ccccc4)cc3)c2C)c1,EC50,[1],11 µM
Cc1nn(Cc2ccccc2)c(C)c1NC(=O)c1ccc(COc2ccccc2)cc1,EC50,[1],10 µM
CNC(=O)c1cccc(Cn2nc(C)c(NC(=O)c3ccc(COc4ccccc4C)cc3)c2C)c1,EC50,[1],2.1 µM
C#Cc1cccc(Nc2ncnc3cc(OCCOC)c(OCCOC)cc23)c1 [ERLOTINIB],EC50,[1],27 µM
CNC(=O)c1cccc(Cn2nc(C)c(NC(=O)c3ccc(COc4ccc(Cl)cc4)cc3)c2C)c1,EC50,[1],4.2 µM
Fc1ccc(CNc2ncnc3ccc(F)cc23)cc1,EC50,[1],20 µM
CNC(=O)c1cccc(Cn2nc(C)c(NC(=O)c3ccc(COc4ccccc4)cc3)c2C)c1,EC50,[1],6.2 µM
CNC(=O)c1cccc(Cn2nc(C)c(NC(=O)c3ccc(COc4ccc(C(F)(F)F)cc4C)cc3)c2C)c1,Activity,[2],Active
same,solubility thermodynamic at 48 h,[3],166 µM
same,EC50,[1],0.62 µM
same,fold change (FC),[4],1.7
same,Activity,[5],Active
same,remaining at 24 h,[6],93%
same,Activity,[7],Active
same,inhibition,[8],78%
same,Activity,[9],Active
same,Activity,[10],Active
same,Activity,[11],Active
same,Activity,[12],Active
same,fold change (FC),[27],1.7
same,Activity,[13],Active
same,EC50 at 72 h,[14],7.1 µM
same,Activity,[16],Active
same,remaining at 6 h,[17],98%
same,fold change (FC),[28],3.3
same,inhibition,[18],Active
same,remaining at 6 h,[19],88%
same,inhibition,[20],Dose-Dependent Effect
same,remaining at 24 h,[21],100%
same,Activity,[29],Dose-Dependent Effect
same,Activity,[22],inactive
same,Activity,[23],inactive
same,Activity,[24],Active
same,Activity,[30],Active
same,Activity,[26],Active
CNC(=O)c1cccc(Cn2nc(C)c(NC(=O)c3ccc(COc4ccccc4OC)cc3)c2C)c1,EC50,[1],8.5 µM
CNC(=O)c1cccc(Cn2nc(C)c(NC(=O)c3ccc(COC4CCCCC4)cc3)c2C)c1,EC50,[1],14 µM
